From ChEMBL document CHEMBL1125822, “Quantitative structure-activity relationships of antitumor guanidinothiazolecarboxamides with survival enhancement for therapy in the 3LL Lewis lung carcinoma model” (1991)

Tested on: Lewis lung carcinoma cell line
Assay: Compound injected intraperitoneally for 8 days and was tested for mean of increased life span in female BDF mice injected intravenously with 3LL Lewis Lung adenocarcinoma into lateral tail vein before 2 days
Format: functional, Mus musculus
Outline: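 Female BDF1 mice (18–20 g) given 6×10^5 log-phase 3LL cells in 0.2 mL RPMI 1640 by lateral tail vein. Drug suspended in DMSO/saline buffered to pH 7.4, dosed ip once daily on days 2–9 (8 treatments); screening dose 50 mg/kg. Mice monitored daily for survival; ILS (%) = (MST treated/MST vehicle control ×100) − 100; significance by Armitage trend test.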

Compound	ILS
COc1cc2nc(NC(=O)c3csc(N=C(N)N)n3)sc2cc1OC	5
COc1ccc(Cl)c2sc(NC(=O)c3csc(N=C(N)N)n3)nc12	69
COc1ccc2sc(NC(=O)c3csc(N=C(N)N)n3)nc2c1C	57
COc1ccc(C(F)(F)F)c2sc(NC(=O)c3csc(N=C(N)N)n3)nc12	17
Cc1cc(C(F)(F)F)cc2sc(NC(=O)c3csc(N=C(N)N)n3)nc12	19
Cc1cc(Cl)cc2sc(NC(=O)c3csc(N=C(N)N)n3)nc12	15
N=C(N)Nc1nc(C(=O)Nc2nc3c(F)ccc(F)c3s2)cs1	26
N=C(N)Nc1nc(C(=O)Nc2nc3cc(Cl)c(C(N)=O)cc3s2)cs1	42
CCOc1ccc2nc(NC(=O)c3csc(N=C(N)N)n3)sc2c1	6
CCOc1ccc(F)c2sc(NC(=O)c3csc(N=C(N)N)n3)nc12	53
N=C(N)Nc1nc(C(=O)Nc2nc3cc(F)c(F)cc3s2)cs1	62
CCCCCS(=O)(=O)c1ccc2nc(NC(=O)c3csc(N=C(N)N)n3)sc2c1	30
Cc1cc(C)c2nc(NC(=O)c3csc(N=C(N)N)n3)sc2c1	64
CCOc1ccc(Cl)c2sc(NC(=O)c3csc(N=C(N)N)n3)nc12	75
COc1ccc2nc(NC(=O)c3csc(N=C(N)N)n3)sc2c1	7.5
N=C(N)Nc1nc(C(=O)Nc2nc3c(F)cccc3s2)cs1	38
Cl.N=C(N)Nc1nc(C(=O)Nc2nc3ccc(S(N)(=O)=O)cc3s2)cs1	1
CCCCOc1ccc2nc(NC(=O)c3csc(N=C(N)N)n3)sc2c1.Cl	59
CC(C)c1cccc2sc(NC(=O)c3csc(N=C(N)N)n3)nc12.Cl	24
Cl.N=C(N)Nc1nc(C(=O)Nc2nc3cc([N+](=O)[O-])ccc3s2)cs1	57
CC(C)(C)c1ccc2nc(NC(=O)c3csc(N=C(N)N)n3)sc2c1.Cl	61

Compound	ILS
Cl.N#Cc1ccc2nc(NC(=O)c3csc(NC(=N)N)n3)sc2c1	53
Cl.N=C(N)Nc1nc(C(=O)Nc2nc3cc(O)ccc3s2)cs1	10
Cl.N=C(N)Nc1nc(C(=O)Nc2nc3cc(F)cc(F)c3s2)cs1	22
Cc1c(Cl)ccc2sc(NC(=O)c3csc(N=C(N)N)n3)nc12.Cl	73
COc1cccc2sc(NC(=O)c3csc(N=C(N)N)n3)nc12.Cl	45
Cl.N=C(N)Nc1nc(C(=O)Nc2nc3cc(-c4ccccc4)ccc3s2)cs1	18
CCOc1ccc2sc(NC(=O)c3csc(N=C(N)N)n3)nc2c1.Cl	44
Cl.N=C(N)Nc1nc(C(=O)Nc2nc3c(O)cccc3s2)cs1	14
Cl.N=C(N)Nc1nc(C(=O)Nc2nc3ccc([N+](=O)[O-])cc3s2)cs1	51.7
Cc1ccc(F)c2sc(NC(=O)c3csc(N=C(N)N)n3)nc12.Cl	53
Cl.N=C(N)Nc1nc(C(=O)Nc2nc3ccc(Cl)cc3s2)cs1	58
Cl.N=C(N)Nc1nc(C(=O)Nc2nc3cccc(-c4ccccc4)c3s2)cs1	49
Cc1cccc2sc(NC(=O)c3csc(N=C(N)N)n3)nc12.Cl	44
CCCc1ccc2nc(NC(=O)c3csc(N=C(N)N)n3)sc2c1.Cl	21.5
Cc1cc2nc(NC(=O)c3csc(N=C(N)N)n3)sc2cc1C.Cl	18
Cl.N=C(N)Nc1nc(C(=O)Nc2nc3ccccc3s2)cs1	15
CCc1cc(C#N)cc2sc(NC(=O)c3csc(N=C(N)N)n3)nc12.Cl	38
Cl.N=C(N)Nc1nc(C(=O)Nc2nc3ccc(Cl)c(C(F)(F)F)c3s2)cs1	69
CCc1ccc2nc(NC(=O)c3csc(N=C(N)N)n3)sc2c1.Cl	33
CCCCOc1ccc2sc(NC(=O)c3csc(N=C(N)N)n3)nc2c1.Cl	34.5
CSc1ccc2sc(NC(=O)c3csc(N=C(N)N)n3)nc2c1.Cl	1

Compound	ILS
CC(C)Oc1ccc2sc(NC(=O)c3csc(N=C(N)N)n3)nc2c1.Cl	23
CSc1cccc2sc(NC(=O)c3csc(N=C(N)N)n3)nc12.Cl	9
Cc1c(F)ccc2sc(NC(=O)c3csc(N=C(N)N)n3)nc12.Cl	62
Cc1cc(F)cc2sc(NC(=O)c3csc(N=C(N)N)n3)nc12.Cl	29
CS(=O)(=O)c1ccc2sc(NC(=O)c3csc(N=C(N)N)n3)nc2c1	1
N=C(N)Nc1nc(C(=O)Nc2nc3cc(Cl)c(Cl)cc3s2)cs1	71
COc1cc([N+](=O)[O-])cc2sc(NC(=O)c3csc(N=C(N)N)n3)nc12	20
N=C(N)Nc1nc(C(=O)Nc2nc3c(Cl)cccc3s2)cs1	18
N=C(N)Nc1nc(C(=O)Nc2nc3cccc(C(F)(F)F)c3s2)cs1	35
COc1cc2nc(NC(=O)c3csc(N=C(N)N)n3)sc2cc1Cl	21
CC(C)c1ccc2nc(NC(=O)c3csc(N=C(N)N)n3)sc2c1	38
N=C(N)Nc1nc(C(=O)Nc2nc3cc(F)c(Cl)cc3s2)cs1	75
N=C(N)Nc1nc(C(=O)Nc2nc3cc(F)c(O)cc3s2)cs1	23
N=C(N)Nc1nc(C(=O)Nc2nc3ccc(-c4ccccc4)cc3s2)cs1	67
Cc1ccc2nc(NC(=O)c3csc(N=C(N)N)n3)sc2c1	37.3
N=C(N)Nc1nc(C(=O)Nc2nc3cc(Cl)c(F)cc3s2)cs1	41
CSc1ccc2nc(NC(=O)c3csc(N=C(N)N)n3)sc2c1	25.5
N=C(N)Nc1nc(C(=O)Nc2nc3c([N+](=O)[O-])cccc3s2)cs1	30
N=C(N)Nc1nc(C(=O)Nc2nc3ccc(F)cc3s2)cs1	38.8
N=C(N)Nc1nc(C(=O)Nc2nc3cc(F)ccc3s2)cs1	67.6
N=C(N)Nc1nc(C(=O)Nc2nc3ccc(C(N)=O)cc3s2)cs1	1
